# Activity calls are given as the source filed them. No cut-off for these calls is given here.
# How the values were obtained:
# [1] = target: T1, 3-hydroxyacyl-CoA dehydrogenase type-2 (Mus musculus) (UniProt O08756); experiment: Inhibition of recombinant mouse full-length 17beta-HSD10 (2 to 261 residues) assessed as reduction in transformation of [3H]-ALLOP to 5alpha-DHP at 100 uM after 48 hrs in presence of 1 mM NAD+ cofactor by liquid scintillation counting method relative to control
# T1 sequence (whole entry): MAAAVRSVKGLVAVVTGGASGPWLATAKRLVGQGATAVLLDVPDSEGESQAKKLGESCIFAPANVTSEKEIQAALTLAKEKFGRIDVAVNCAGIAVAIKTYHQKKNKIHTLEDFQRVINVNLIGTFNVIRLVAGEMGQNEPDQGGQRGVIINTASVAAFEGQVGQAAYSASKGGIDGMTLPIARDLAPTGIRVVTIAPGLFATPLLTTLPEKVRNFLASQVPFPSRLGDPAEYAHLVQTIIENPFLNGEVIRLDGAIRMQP
# Method in brief: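 Screen at 100 μM inhibitor, 48 h, with 400 ng/mL purified enzyme, 1 mM NAD⁺ and 1 μM [³H]-ALLOP/ALLOP (1:99). ALLOP-to-5α-DHP conversion was expressed as % inhibition versus the no-inhibitor transformation. Results are mean ± SEM.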
# [2] = target: T1, 3-hydroxyacyl-CoA dehydrogenase type-2 (Mus musculus); experiment: Inhibition of recombinant mouse full-length 17beta-HSD10 (2 to 261 residues) assessed as reduction in transformation of [14C]-E2 to E1 at 100 uM after 48 hrs in presence of 1 mM NAD+ cofactor by liquid scintillation counting method
# [3] = target: T1, 3-hydroxyacyl-CoA dehydrogenase type-2 (Mus musculus); experiment: Inhibition of recombinant mouse full-length 17beta-HSD10 (2 to 261 residues) assessed as reduction in transformation of [14C]-E2 to E1 at 300 uM after 48 hrs in presence of 1 mM NAD+ cofactor by liquid scintillation counting method relative to control
# Method in brief: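 Single-concentration screen at 300 μM inhibitor. Purified 17β-HSD10 (400 ng/mL), 1 mM NAD⁺, 1 μM [¹⁴C]-E2/E2 (1:9), 48 h incubation. E2-to-E1 conversion was measured and inhibition expressed relative to uninhibited transformation. Results are mean ± SEM.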
# [4] = Octanol/water partition co-efficient, log P of the compound; format: physicochemical
# Method in brief: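 Octanol/water partition coefficient calculated in silico, not measured.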
# [5] = target: T2, 3-hydroxyacyl-CoA dehydrogenase type-2 (Mus musculus, UniProt O08756); experiment: Inhibition of recombinant mouse full-length 17beta-HSD10 (2 to 261 residues) assessed as reduction in transformation of [3H]-ALLOP to 5alpha-DHP after 48 hrs in presence of 1 mM NAD+ cofactor by liquid scintillation counting method
# T2 sequence (O08756 whole entry): T1 sequence (whole entry)
# Method in brief: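 Purified 17β-HSD10 (400 ng/mL), 1 mM NAD⁺, 1 μM [³H]-ALLOP/ALLOP (1:99), 48 h incubation. Oxidation to 5α-DHP was measured over a range of inhibitor concentrations to build inhibition curves and estimate IC50. Results are mean ± SEM.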
# [6] = target: T2, 3-hydroxyacyl-CoA dehydrogenase type-2; experiment: Inhibition of recombinant mouse full-length 17beta-HSD10 (2 to 261 residues) assessed as reduction in transformation of [14C]-E2 to E1 after 48 hrs in presence of 1 mM NAD+ cofactor by liquid scintillation counting method
# Method in brief: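 Purified 17β-HSD10 at 400 ng/mL with 1 mM NAD⁺ and substrate [¹⁴C]-E2/E2 (1:9) at 1 μM total, incubated 48 h. E2-to-E1 oxidation was followed with radiolabel. Percent inhibition over a dose range was used for dose-response curves and IC50 estimation. Results are mean ± SEM.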
# [7] = Blood-brain transfer coefficient in mouse administered via perfusion; format: ADME, tissue-based; conditions: in vivo, other
# [8] = Effect on mouse brain penetration assessed as [14C]-sucrose uptake administered via perfusion; format: ADME, tissue-based; conditions: in vivo
# [9] = Solubility of the compound at 600 to 1000 uM; format: physicochemical
compound,measurement,setting,value
C[C@]12CC[C@](O)(CN3CCN(C(=S)NCc4cccc(C(F)(F)F)c4)CC3)C[C@@H]1CC[C@@H]1[C@@H]2CC[C@]2(C)C(=O)CC[C@@H]12,inhibition,[1],34.2%
same,inhibition,[2],inactive
same,inhibition,[3],8.5%
same,logP,[4],3.85
COc1cc(CN2CCN(C[C@@]3(O)CC[C@@]4(C)[C@@H](CC[C@@H]5[C@@H]4CC[C@]4(C)C(=O)CC[C@@H]54)C3)CC2)ccc1C,inhibition,[1],12.5%
same,inhibition,[2],inactive
same,inhibition,[3],31%
same,logP,[4],4.72
CCN(C)S(=O)(=O)N1CCN(C[C@@]2(O)CC[C@@]3(C)[C@@H](CC[C@@H]4[C@@H]3CC[C@]3(C)C(=O)CC[C@@H]43)C2)CC1,inhibition,[1],0%
same,inhibition,[2],inactive
same,inhibition,[3],10.2%
same,logP,[4],2.97
CN(C)S(=O)(=O)c1ccc(NC(=S)N2CCN(C[C@@]3(O)CC[C@@]4(C)[C@@H](CC[C@@H]5[C@@H]4CC[C@]4(C)C(=O)CC[C@@H]54)C3)CC2)cc1,inhibition,[1],13.3%
same,inhibition,[2],inactive
same,inhibition,[3],0.3%
same,logP,[4],3.32
C[C@]12CC[C@@H]3c4ccc(O)cc4CC[C@H]3[C@@H]1CC[C@@H]2O [ESTRADIOL],IC50,[5],770 µM
same,IC50,[6],155 µM
CC(=O)c1cccc(C(=O)N2CCN(C[C@@]3(O)CC[C@@]4(C)[C@@H](CC[C@@H]5[C@@H]4CC[C@]4(C)C(=O)CC[C@@H]54)C3)CC2)c1,inhibition,[1],5%
same,inhibition,[2],inactive
same,logP,[4],3.85
COc1cccc(CN2CCN(C[C@@]3(O)CC[C@@]4(C)[C@@H](CC[C@@H]5[C@@H]4CC[C@@]4(C)[C@H]5CC[C@]4(C)O)C3)CC2)c1,inhibition,[1],21.9%
same,inhibition,[2],inactive
same,inhibition,[3],22.6%
same,logP,[4],5.06
C[C@]12CC[C@](O)(CN3CCN(Cc4cnc5ccccc5c4)CC3)C[C@@H]1CC[C@@H]1[C@@H]2CC[C@]2(C)C(=O)CC[C@@H]12,inhibition,[1],15.2%
same,inhibition,[2],inactive
same,inhibition,[3],36.1%
same,logP,[4],4.58
C#C[C@]1(O)CC[C@H]2[C@@H]3CC[C@H]4C[C@@](O)(CN5CCN(Cc6cccc(OC)c6)CC5)CC[C@]4(C)[C@H]3CC[C@@]21C,inhibition,[1],20%
same,inhibition,[2],inactive
same,inhibition,[3],44.5%
same,logP,[4],4.93
COc1cccc(CN2CCN(C[C@@]3(O)CC[C@@]4(C)[C@@H](CC[C@@H]5[C@@H]4CC[C@]4(C)[C@H](O)CC[C@@H]54)C3)CC2)c1,inhibition,[1],41.7%
same,IC50,[5],235 µM
same,inhibition,[2],inactive
same,inhibition,[3],31.7%
same,IC50,[6],610 µM
same,logP,[4],4.67
COc1cccc(CN2CCN(C[C@@]3(O)CC[C@@]4(C)[C@@H](CC[C@@H]5[C@@H]4CC[C@]4(C)C(=O)CC[C@@H]54)C3)CC2)c1,inhibition,[1],14.7%
same,IC50,[5],985 µM
same,inhibition,[2],inactive
same,inhibition,[3],30%
same,IC50,[6],710 µM
same,Kin,[7],13.8 to 32.7 µL/s/g
same,Activity,[8],Non-Toxic
same,logP,[4],4.43
C[C@]12CC[C@](O)(CN3CCN(C(=O)c4ccc(C(=O)c5ccccc5)cc4)CC3)C[C@@H]1CC[C@@H]1[C@@H]2CC[C@]2(C)C(=O)CC[C@@H]12,inhibition,[1],8%
same,inhibition,[2],inactive
same,inhibition,[3],58.8%
same,logP,[4],4.99
COc1cccc(CN2CCN(C[C@@]3(O)CC[C@@]4(C)[C@@H](CC[C@@H]5[C@@H]4CC[C@]4(C)[C@@H](O)CC[C@@H]54)C3)CC2)c1,inhibition,[1],0%
same,inhibition,[2],inactive
same,inhibition,[3],13.7%
same,logP,[4],4.67
C[C@]12CC[C@](O)(CN3CCN(C(=O)c4ccc(-c5ccccc5)cc4)CC3)C[C@@H]1CC[C@@H]1[C@@H]2CC[C@]2(C)C(=O)CC[C@@H]12,inhibition,[1],19.3%
same,inhibition,[2],inactive
same,inhibition,[3],29.4%
same,logP,[4],5.3
COc1cccc(CN2CCN(C[C@@]3(O)CC[C@@]4(C)[C@@H](CC[C@@H]5[C@@H]4CC[C@@]4(C)[C@H]5CCC4(F)F)C3)CC2)c1,inhibition,[1],38.6%
same,solubility,[9],Insoluble
same,inhibition,[2],inactive
same,inhibition,[3],13.3%
same,logP,[4],5.57
CN1C(=O)CN=C(c2ccccc2)c2cc(Cl)ccc21 [DIAZEPAM],Kin,[7],50 to 60 µL/s/g
COc1cccc(CN2CCN(C[C@@]3(O)CC[C@@]4(C)[C@@H](CC[C@@H]5[C@@H]4CC[C@]4(C)C(=O)C(C)(C)C[C@@H]54)C3)CC2)c1,inhibition,[1],11.1%
same,inhibition,[2],inactive
same,inhibition,[3],24.6%
same,logP,[4],5.57
Cc1cc(C)cc(C(=O)N2CCN(C[C@@]3(O)CC[C@@]4(C)[C@@H](CC[C@@H]5[C@@H]4CC[C@]4(C)C(=O)CC[C@@H]54)C3)CC2)c1,inhibition,[1],1.5%
same,inhibition,[2],inactive
same,logP,[4],4.86

# Source: ChEMBL document CHEMBL4261611, “Identification of steroidal derivatives inhibiting the transformations of allopregnanolone and estradiol by 17β-hydroxysteroid dehydrogenase type 10” (Bioorg Med Chem Lett, 2018)
